In ChEMBL document CHEMBL2157918, “Design and synthesis of 1H-1,2,3-triazoles derived from econazole as antitubercular agents” (Bioorg Med Chem Lett, 2012):
In brackets after ≈: the same amount, converted by molar mass.

Columns and labels:
[1] = system: Mycobacterium tuberculosis; assay: Antitubercular activity against Mycobacterium tuberculosis H37Rv expressing GFP after 7 days by reporter gene assay; format: functional; conditions: 168 h
Outline: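 Compound dissolved in DMSO, two-fold dilutions in 7H9 broth; Mtb H37Rv-GFP grown in Middlebrook 7H9, inoculum 2 × 10⁵ CFU/mL, exposed 7 days. Fluorescence read; MIC = lowest concentration inhibiting fluorescence by 90% versus bacteria-only wells.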

Candida albicans = assay: Antifungal activity against Candida albicans ATCC 90027 after 48 hrs by broth microdilution method; format: functional; conditions: ATCC 90027, 48 h
Outline: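 Broth microdilution with two-fold compound dilutions in tryptic soy broth. C. albicans grown in the same medium was exposed for 48 h. Growth was visualized with Alamar Blue. MIC was taken as the lowest concentration that inhibited the Alamar Blue color change.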

Vero = assay: Cytotoxicity against african green monkey Vero cells after 3 days by MTT assay; format: cell-based; conditions: Chlorocebus sabaeus, 72 h
Outline: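 Early-log-phase Vero cell suspension was exposed to serially diluted compounds (initially in DMSO) in RPMI 1640 for 3 days and read by MTT assay. Effect was normalized to DMSO-only wells and IC50 was calculated.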

[2] = system: Mycobacterium tuberculosis; assay: Ratio of econazole MIC90 to compound MIC90 for Mycobacterium tuberculosis H37Rv; format: functional
[3] = Selectivity index, ratio of IC50 for african green monkey Vero cells to MIC90 for Mycobacterium tuberculosis H37Rv; format: functional
Outline: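 Vero cells in early log phase, in RPMI 1640, exposed to serial compound dilutions for 3 days; viability by MTT assay; effect normalized to DMSO-only wells, IC50 by curve fitting. SI = Vero IC50 over Mtb H37Rv-GFP MIC (90% fluorescence inhibition, 7-day 7H9 exposure, 2 × 10⁵ CFU/mL inoculum).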

OCc1cn(CC(OCc2ccc(Cl)cc2)c2ccc(Cl)cc2Cl)nn1 (stereo not given)
MIC90 [1]: > 256 µg/mL | MIC (Candida albicans): > 256 µg/mL | IC50 (Vero): 19.8 µg/mL (≈ 48 µM)

Clc1ccc(COC(Cn2cc(C3CCCCC3)nn2)c2ccc(Cl)cc2Cl)cc1 (stereo not given)
MIC90 [1]: > 256 µg/mL | MIC (Candida albicans): > 256 µg/mL | IC50 (Vero): > 12.5 µg/mL

CC(C)(C)c1cn(CC(OCc2ccc(Cl)cc2)c2ccc(Cl)cc2Cl)nn1 (stereo not given)
MIC90 [1]: > 256 µg/mL | MIC (Candida albicans): > 256 µg/mL | IC50 (Vero): > 25 µg/mL

Nc1cccc(-c2cn(CC(OCc3ccc(Cl)cc3)c3ccc(Cl)cc3Cl)nn2)c1 (stereo not given)
MIC90 [1]: > 256 µg/mL | MIC (Candida albicans): > 256 µg/mL | IC50 (Vero): > 50 µg/mL

Nc1ccc(-c2cn(CC(OCc3ccc(Cl)cc3)c3ccc(Cl)cc3Cl)nn2)cc1 (stereo not given)
MIC90 [1]: 256 µg/mL (≈ 540 µM) | MIC (Candida albicans): > 256 µg/mL | IC50 (Vero): > 50 µg/mL

Clc1ccc(COC(Cn2cc(-c3ccccn3)nn2)c2ccc(Cl)cc2Cl)cc1 (stereo not given)
MIC90 [1]: 256 µg/mL (≈ 557 µM) | MIC (Candida albicans): > 256 µg/mL | IC50 (Vero): > 50 µg/mL

OC(Cn1ccnn1)c1ccc(Cl)cc1Cl (stereo not given)
MIC90 [1]: 256 µg/mL (≈ 992 µM) | MIC (Candida albicans): > 256 µg/mL | IC50 (Vero): > 200 µg/mL

OC(Cn1nnc2ccccc21)c1ccc(Cl)cc1Cl (stereo not given)
MIC90 [1]: > 256 µg/mL | MIC (Candida albicans): > 256 µg/mL | IC50 (Vero): > 100 µg/mL

Clc1ccc(COC(Cn2ccnn2)c2ccc(Cl)cc2Cl)cc1 (stereo not given)
MIC90 [1]: 64 µg/mL (≈ 167 µM) | MIC (Candida albicans): > 256 µg/mL | IC50 (Vero): > 12.5 µg/mL

Clc1ccc(COC(Cn2nnc3ccccc32)c2ccc(Cl)cc2Cl)cc1 (stereo not given)
MIC90 [1]: 128 µg/mL (≈ 296 µM) | MIC (Candida albicans): > 256 µg/mL | IC50 (Vero): > 12.5 µg/mL

CCCCc1cn(CC(O)c2ccc(Cl)cc2Cl)nn1 (stereo not given)
MIC90 [1]: 8 µg/mL (≈ 25.5 µM) | Ratio [2]: 2 | MIC (Candida albicans): > 256 µg/mL | IC50 (Vero): 23.3 µg/mL (≈ 74.1 µM) | Selectivity Index [3]: 1

OCCc1cn(CC(O)c2ccc(Cl)cc2Cl)nn1 (stereo not given)
MIC90 [1]: 256 µg/mL (≈ 847 µM) | MIC (Candida albicans): > 256 µg/mL | IC50 (Vero): 274 µg/mL (≈ 907 µM)

OCc1cn(CC(O)c2ccc(Cl)cc2Cl)nn1 (stereo not given)
MIC90 [1]: > 256 µg/mL | IC50 (Vero): > 100 µg/mL

OC(Cn1cc(C2CCCCC2)nn1)c1ccc(Cl)cc1Cl (stereo not given)
MIC90 [1]: 16 µg/mL (≈ 47 µM) | MIC (Candida albicans): > 256 µg/mL | IC50 (Vero): 31.9 µg/mL (≈ 93.9 µM) | Selectivity Index [3]: 1

CC(C)(C)c1cn(CC(O)c2ccc(Cl)cc2Cl)nn1 (stereo not given)
MIC90 [1]: 32 µg/mL (≈ 102 µM) | MIC (Candida albicans): 256 µg/mL (≈ 815 µM) | IC50 (Vero): 33.9 µg/mL (≈ 108 µM)

Nc1cccc(-c2cn(CC(O)c3ccc(Cl)cc3Cl)nn2)c1 (stereo not given)
MIC90 [1]: 32 µg/mL (≈ 91.6 µM) | MIC (Candida albicans): > 256 µg/mL | IC50 (Vero): 26.8 µg/mL (≈ 76.7 µM)

Nc1ccc(-c2cn(CC(O)c3ccc(Cl)cc3Cl)nn2)cc1 (stereo not given)
MIC90 [1]: 32 µg/mL (≈ 91.6 µM) | MIC (Candida albicans): > 256 µg/mL | IC50 (Vero): 33.9 µg/mL (≈ 97.2 µM)

OC(Cn1cc(-c2ccccn2)nn1)c1ccc(Cl)cc1Cl (stereo not given)
MIC90 [1]: 32 µg/mL (≈ 95.5 µM)

CCCCc1cn(CC(OCc2ccc(Cl)cc2)c2ccc(Cl)cc2Cl)nn1 (stereo not given)
MIC90 [1]: 128 µg/mL (≈ 292 µM) | MIC (Candida albicans): > 256 µg/mL | IC50 (Vero): 10.6 µg/mL (≈ 24.2 µM)

CCCCc1cn(CC(OCc2ccc(OC(F)(F)F)cc2)c2ccc(Cl)cc2Cl)nn1 (stereo not given)
MIC90 [1]: > 256 µg/mL | MIC (Candida albicans): > 256 µg/mL | IC50 (Vero): 63.4 µg/mL (≈ 130 µM)

CCCCc1cn(CC(OCc2ccc(F)cc2F)c2ccc(Cl)cc2Cl)nn1 (stereo not given)
MIC90 [1]: > 256 µg/mL | MIC (Candida albicans): > 256 µg/mL | IC50 (Vero): 21 µg/mL (≈ 47.7 µM)

OCCc1cn(CC(OCc2ccc(Cl)cc2)c2ccc(Cl)cc2Cl)nn1 (stereo not given)
MIC90 [1]: > 256 µg/mL | MIC (Candida albicans): > 256 µg/mL | IC50 (Vero): 24.3 µg/mL (≈ 57 µM)

OCCc1cn(CC(OCc2ccc(OC(F)(F)F)cc2)c2ccc(Cl)cc2Cl)nn1 (stereo not given)
MIC90 [1]: > 64 µg/mL | MIC (Candida albicans): > 64 µg/mL

OCCc1cn(CC(OCc2ccc(F)cc2F)c2ccc(Cl)cc2Cl)nn1 (stereo not given)
MIC90 [1]: 128 µg/mL (≈ 299 µM) | MIC (Candida albicans): > 256 µg/mL | IC50 (Vero): 33.7 µg/mL (≈ 78.6 µM)

Clc1ccc(COC(Cn2ccnc2)c2ccc(Cl)cc2Cl)cc1 (stereo not given) [ECONAZOLE]
MIC90 [1]: 16 µg/mL (≈ 41.9 µM) | MIC (Candida albicans): 16 µg/mL (≈ 41.9 µM) | Selectivity Index [3]: 1

CO[C@H]1/C=C/O[C@@]2(C)Oc3c(C)c(O)c4c(O)c(c(/C=N/N5CCN(C)CC5)c(O)c4c3C2=O)NC(=O)/C(C)=C\C=C\[C@H](C)[C@H](O)[C@@H](C)[C@@H](O)[C@@H](C)[C@H](OC(C)=O)[C@@H]1C [RIFAMPIN]
MIC90 [1]: 0.0625 µg/mL (≈ 0.0759 µM)
